Hits are enriched below; roughly 11% of the tested compounds scored in any of these assays.
G6PDH CS: inhibits Leuconostoc G6PDH, flagging false hits in G6PDH-based assays. actives 0.12% (n = 200,000). inhibition, % at 5 µM. Purified L. mesenteroides G6PDH, diaphorase/resazurin coupled fluorescence, 45 min. AID 1020
WT yeast gro inh: growth inhibition of WT yeast, mitochondrial fusion screen. mitochondrial fusion phenotypic screen, WT strain. inhibition, % at 10 µM. actives 2.1% (n = 190,000). AID 1362; in the data active = inhibition above about 58%; tested in S. cerevisiae
Diaph act CS: activates diaphorase or chemically reduces, flagging diaphorase assay artifacts | Diaphorase/resazurin coupled assay, resorufin fluorescence, 16 min; hits give high values; 1 = vehicle wells, 0 = NADH-free wells | activation factor at 20 µM | actives 0.005% (n = 190,000);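 active = diaphorase activity raised at least twofold by the compound at 20 µM; inactive = activation factor below 2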
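Material: Purified diaphorase enzyme from Clostridium kluyveri | Buffer or medium: 50 mM HEPES pH 7.4 with 4.542 mM MgCl2, 0.005% Tween 20 | Times: 16 min enzyme reaction, ambient temperature | Signal: Red resorufin fluorescence at 544/590 nm excitation/emission | Measure: Increased resorufin signal from activators or reducing compounds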
L major viab: inhibitors of Leishmania major promastigote growth; Leishmania major promastigotes, resazurin fluorescence viability; inhibition, % at 10 µM; actives 9% (n = 200,000); AID 1063;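 also: promastigotes grown with compound for 44 hours at 28 °C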
Diaphorase inh: counter-screen for diaphorase-based assays: diaphorase inhibitors and chemical oxidizers. actives 0.69% (n = 190,000). diaphorase resazurin-to-resorufin fluorescence, NADH, 16 min; bacterial (C. kluyveri) enzyme, not human. inhibition, % at 20 µM;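 active = primary screen inhibition at 20 µM above a set limit, cut at about 50% in these data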;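 also: plate controls were DMSO with full reaction for no effect and wells lacking NADH for full effect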
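controls = No-NADH positive control and DMSO neutral control | system = Clostridium kluyveri diaphorase enzyme | timing = reaction incubation of 16 min at room temperature | signal = resorufin fluorescence 544/590 nm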
Active calls of the source: *; . = no result given. Rule as the data show it, unless noted: active = inhibition above about 50%; inactive = the rest.

SMILES	G6PDH CS	WT yeast gro inh	Diaph act CS	L major viab	Diaphorase inh
COCc1cc(=O)[nH]c(-c2ccccc2)n1	-4	8	1	-12	-1
COc1ccc2nc3c(cc2c1)c(NC(=O)c1cccs1)nn3CC(C)C	4	-18	0.8	84*	18
c1ccc(-c2n[nH]c3ccccc23)cc1	24	8	0.9	-1	6
c1ccc(-c2nnc(OCCN3CCOCC3)c3ccccc23)cc1	9	-8	1.1	83*	-8
Cc1ccc(N=N/C(=C\O)C(=O)c2ccncc2)cc1	2	-1	0.9	-5	12
C=CCn1c(NCc2cc(C)ccc2O)nc2ccccc21	1	8	0.8	38	16
CC(C)[C@H](NC(=O)c1ccccc1)C(=O)OCC(=O)NCCc1ccc(F)cc1	7	-25	0.9	1	7
CCOC(=O)C1CCN(C(=O)C2CCN(S(=O)(=O)c3cccc4cccnc34)CC2)CC1	2	-6	0.9	-7	8
CC1CCCCN1C(=O)COc1ccccc1F (centres undefined)	10	-1	0.8	-5	17
Cc1onc(-c2ccccc2Cl)c1C(=O)Nc1nnc(C(C)C)s1	-13	11	0.8	-5	16
COc1ccc(CN2CCCCC2c2cccnc2)c(OC)c1C (centres undefined)	-5	-4	0.8	70*	19
CCOc1ccc(CN(C)CC(=O)Nc2ccc([N+](=O)[O-])cc2Cl)cc1	-13	14	1	-4	1
O=S(=O)(c1cnccc1N1CCN(/N=C/c2ccccc2)CC1)N1CCCCC1	4	-6	0.8	50*	20
Cn1ncc(Br)c1C(=O)NC12CC3CC(CC(C3)C1)C2	11	0	0.9	2	9
CCOC(=O)C1=C(C)Nc2ccccc2N=C1NC(=O)/C=C/c1ccc(OC)cc1OC	-1	1	0.7	80*	26
Cc1ccc(CN2CCC(C(=O)NCCC(C)C)CC2)o1	-1	-15	0.8	60*	21
CCCCCNC(=O)c1ccc2c(=O)n(CCCN3CCCC3=O)c(=S)[nH]c2c1	5	8	1	-7	2
Cc1ccc(NC(=O)CCN2CCN(C/C=C/c3ccccc3)CC2)cc1C	1	2	1	87*	1
COc1ccc(CNS(=O)(=O)c2ccc3c(c2)CCN3C(=O)C2CC2)cc1	7	-8	0.9	-2	13
S=C(Nc1ccc2nc(-c3ccccn3)c(-c3ccccn3)nc2c1)N1CCCCC1	50*	1	.	10	.
CCOc1nc(NC2CCCCC2)nc(NC(C)(C)C)n1	10	58*	0.8	78*	23
O=C(N/N=C/c1cccc([N+](=O)[O-])c1)C1CC(=O)N(c2ccc(Cl)cc2)C1 (centres undefined)	-5	-14	1	95*	2
O=C(O)c1cc(-c2ccc(O)cc2)on1	15	5	0.3	-10	75*
CCCCC(C(=O)OCC)C(N)Cc1ccc(F)cc1 (centres undefined)	8	9	1.2	7	-22
CN(CC(=O)N1CC=C(c2ccccc2)CC1)S(=O)(=O)c1cnc[nH]1	3	.	0.9	3	8
SMILES	G6PDH CS	WT yeast gro inh	Diaph act CS	L major viab	Diaphorase inh
CNc1nc(SCc2ccccc2Cl)nc2c1CCCC2	-37	-4	0.9	88*	15
CCNC(=S)N1CCn2cccc2C1c1ccc(F)cc1 (centres undefined)	6	0	0.7	-7	30
CCCCn1c(O)c(N=Nc2ccccn2)c2ccccc21	1	68*	0.8	66*	23
CC(C)CNC(=O)NC(=O)COC(=O)Cn1cnc2ccccc2c1=O	1	-2	0.9	-2	10
CC1C/C(=C/c2ccncc2)C(=O)/C(=C/c2ccncc2)C1 (centres undefined)	1	77*	0.9	101*	7
COc1ccc(CCNC(=O)c2ccc(CNS(=O)(=O)c3ccccc3)cc2)cc1OC	3	-6	1	70*	5
COc1ccccc1OCC(=O)/C=C1/N(C)c2ccccc2C1(C)C	4	8	1	57*	3
C=CCN(C)CC/C=C1\c2ccccc2CSc2ccccc21	6	11	0.9	100*	12
O=C(/C=C/c1cccs1)NC(=S)NNC(=O)c1ccccc1O	0	30	0.6	99*	35
OC1(c2cccnc2)CCN(Cc2nnnn2Cc2ccccc2)CC1	-1	-3	1	5	1
Cc1cccc(NC(=O)C2CC(=O)n3cnnc3S2)c1 (centres undefined)	-2	-13	0.9	8	14
O=C(O)CCC(=O)NNC(=O)c1ccc(Br)cc1	1	-8	0.9	-4	11
CC1CCC(=C(C#N)c2nc(-c3cc4ccccc4oc3=O)cs2)CC1 (centres undefined)	-45	7	0.9	8	15
CCN1CCN(c2nc3ccccc3nc2C(C#N)C(=O)OC2CCCCC2)CC1 (centres undefined)	-7	-15	0.8	85*	15
O=C1c2cccc3cccc(c23)C(=O)N1CCN1CCN(C(=S)Nc2ccc(Cl)cc2)CC1	-19	8	1	34	-2
CN(C)CCNC(=O)/C(=C/c1ccc(-c2ccc(Cl)cc2)o1)NC(=O)c1ccccc1	11	18	1	100*	0
COc1ccc(CCNC(=O)c2cnn3c(C(F)F)cc(C)nc23)cc1OC	5	-14	0.2	-1	78*
C=CCn1c(C)csc1=Nc1ccc(C(=O)O)cc1	1	-16	0.9	8	14
COc1cc(OC)c(NC(=O)c2c(-c3ccccc3)noc2C)cc1Cl	3	-5	1	94*	3
COc1ccc(C(=O)NC(=S)Nc2ccc(N3CCOCC3)c(Cl)c2)cc1[N+](=O)[O-]	18	43	0.8	100*	20
COc1ccc(NC(=S)N2CCC(c3nc4ccc(Cl)cc4[nH]3)CC2)c(OC)c1	4	13	1	0	0
CCCCCCC(=O)c1c(C)[nH]c(C(=O)OCC)c1C	-33	23	0.8	2	17
O=C(NC(N1CCOCC1)C(Cl)(Cl)Cl)c1ccccc1Cl (centres undefined)	4	-4	0.9	1	6
CN(C)c1ccc(CNCCC2CCOC(C)(C)C2)cc1 (centres undefined)	5	0	0.8	94*	15
COc1ccc(NC(=S)Nc2ccc3snnc3c2)cc1	18	-2	0.8	54*	23
c1ccc2c(c1)ncn2-c1ncnc2sc3c(c12)CCCC3	-2	12	0.9	-3	13
COc1ccc(C2CC(=O)N3CN(c4ccc(C)c(Cl)c4)CSC3=C2C#N)cc1 (centres undefined)	14	13	0.5	-7	50*

Screens from PubChem BioAssay.
